Most compounds without a hit are left out; they make up all but 0.98% or so of the library.
S1P3 antagonist: blocks the human S1P3 receptor. Q99500. CHO S1P3 NFAT-BLA reporter, FRET fluorescence, antagonist mode. inhibition, % at 4.98 µM. 170,000 tested, 0.27% active;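 active = inhibition above the plate cutoff, the mean inhibition of test wells on that plate plus 3 SD, cut at about 28% in these data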;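 note: cells challenged with S1P at its EC80 of 0.8 µM; blue over green emission ratio from cleaved BLA substrate after 4 h stimulation; 0% = S1P-stimulated wells and 100% = unstimulated DMSO-only wells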
Target sequence (Q99500 whole entry, looked up): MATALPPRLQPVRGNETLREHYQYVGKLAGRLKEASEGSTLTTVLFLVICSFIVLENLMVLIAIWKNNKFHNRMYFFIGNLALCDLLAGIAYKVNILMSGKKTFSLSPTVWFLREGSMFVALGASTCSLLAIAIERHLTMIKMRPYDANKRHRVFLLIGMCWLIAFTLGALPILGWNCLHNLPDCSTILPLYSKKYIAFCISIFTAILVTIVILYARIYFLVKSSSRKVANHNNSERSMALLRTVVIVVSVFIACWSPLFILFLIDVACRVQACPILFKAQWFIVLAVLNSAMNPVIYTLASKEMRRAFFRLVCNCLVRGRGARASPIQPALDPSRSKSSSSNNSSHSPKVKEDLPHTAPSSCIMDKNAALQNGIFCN
Yeast growth inh: reduces growth of yeast BB579 in restrictive medium; S. cerevisiae BB579 growth, OD615, 48 h; inhibition, % at 10 µM; 140,000 tested, 0.51% active;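 active = inhibition above a set limit, 3 SD over the mean compound inhibition, cut at about 44% in these data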
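test system = yeast BB579 (DeaD) | buffer or medium = restrictive CSMM-D medium | doses = single compound dose of 10 µM, 0.25% DMSO final | times = 4 h preincubation and 48 h exposure at 30 °C | technique = culture absorbance at 615 nm | benchmarks = amphotericin B 10 µg/mL, positive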
Yeast lifespan up: yeast lifespan extension. S. cerevisiae growth with nicotinamide, OD615; deaD strain in restrictive glucose medium. inhibition of the nicotinamide effect, % at 10 µM. 130,000 tested, 0.68% active. AID 775;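 active = inhibition above a set limit, placed 3 SD over the median of all compounds, cut at about 26% in these data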;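 note: 0% = nicotinamide-treated wells and 100% = cells grown without nicotinamide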
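Assay system: DeaD-strain S. cerevisiae. Medium: CSMM-D glucose medium, restrictive. Reagent: nicotinamide, 1.5 mM, co-present with compound. Compound: 10 µM single point, 0.25% DMSO. Schedule: culture preincubation 4 h, compound exposure 48 h, both 30 °C. Detection: absorbance at 615 nm.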
* hit, by the source's call; . = no result shown; + = active, no number.

SMILES	S1P3 antagonist	Yeast growth inh	Yeast lifespan up
Cn1c(N)c(C(=O)CSc2ccccn2)c(=O)n(C)c1=O	-8	-62	4
COc1ccc(O)c(CNn2c(-c3ccc(Br)cc3)nc3ccccc3c2=O)c1	-13	.	.
COc1ccc(Cc2nnc(Nc3ccc(Cl)cc3)[nH]c2=O)cc1	-7	.	.
CCOC(=O)c1c(NC(=O)/C=C/C(=O)O)sc(C)c1-c1ccc(Cl)cc1	-13	.	.
CCOC(=O)/C(=C/C=C1\Sc2cc(C)c(C)cc2N1CC)C(C)=O	-16	.	.
O=C(Nc1ccc(Cl)cc1C(=O)N1CCOCC1)c1cccc([N+](=O)[O-])c1	10	14	9
O=C1OCC(CO)(CO)N=C1NNc1ccccc1[N+](=O)[O-]	8	.	.
CCOC(=O)N1CN(C(=O)OCC)CN(C(=O)OCC)C1	0	.	.
O=c1c(Cl)c(NCCCO)cnn1-c1nc2ccccc2[nH]1	.	-28	81*
Cc1ccc(OCC(=O)Nc2cc(C)on2)c([N+](=O)[O-])n1	-15	.	.
COc1cccc(/C=C/C(=O)c2c(O)cc(C)oc2=O)c1O	.	-12	47*
CC1=NNC(=O)C1CCC(=O)N/N=C/C(Br)=C/c1ccccc1 (stereo unspecified)	-12	-1	35*
O=C1OCC(CO)(CO)N=C1NNc1cc(Cl)ccc1Cl	.	64*	-15
CN(Cc1c(O)ccc2c1oc(=O)c1ccccc12)C1CCCCC1	.	-23	46*
Cc1[nH]oc(=O)c1N=Nc1ccccc1	-8	22	32*
NNC(=O)c1ccc(COc2cccc3ccccc23)o1	0	.	.
C=CCOC(=O)C(C#N)c1nc2ccccc2nc1N1CCN(c2ccccc2OC)CC1 (stereo unspecified)	11	-43	0
O=c1c(-c2cccc([N+](=O)[O-])c2)[n+]([O-])c2ccccc2n1O	-5	.	.
COc1ccc(C(=O)Oc2c(CN3CCOCC3)cc(Cl)c3cccnc23)cc1	-6	-23	0
Cc1cc2sc(C(=O)O)c(C)c2s1	.	58*	.
CCc1c(C)c(C#N)c2nc3ccccc3n2c1Cl	-7	18	28*
CCOCCCNC(=O)c1ccc(OC)cc1	10	-7	-10
O=C(N/N=C/C=C/c1ccc([N+](=O)[O-])cc1)C1COc2ccccc2O1 (stereo unspecified)	10	-7	-5
CC1=CC(=O)C(C(C)C)=C/C1=N/OS(=O)(=O)c1ccccc1	6	.	.
c1ccc(NCc2nc3ccccc3n2CCOc2ccccc2)cc1	7	-23	41*
SMILES	S1P3 antagonist	Yeast growth inh	Yeast lifespan up
CCc1nnc(NC(=O)c2cccc(S(=O)(=O)N(C)c3ccccc3)c2)s1	.	-91	71*
COc1cc(/C=C2/C(=O)ON=C2c2ccccc2)ccc1O	4	86*	12
COc1cccc2cc(-c3ccccc3)c(=O)oc12	-21	.	.
COc1ccc(C2=CC(=O)N(Nc3ccccc3)C2=O)cc1	4	.	.
Cc1ccc(C(=O)c2c(C)oc3c2C(=O)C(=O)c2ccccc2-3)cc1	.	70*	-11
CC(C)C(Sc1nc(-c2ccccc2)cc(-c2ccccc2)c1C#N)C(=O)O (stereo unspecified)	-23	.	.
CC(Sc1ncnc2ccccc12)C(=O)Nc1ccc2c(c1)OCO2 (stereo unspecified)	.	-48	-22
Cc1cc(C(=O)CSc2nc3ccccc3c(=O)[nH]2)c(C)n1CC1CCCO1 (stereo unspecified)	12	.	.
CCc1ccc(Nc2ncc3c(n2)CC(c2ccc(OC)cc2)CC3=O)cc1 (stereo unspecified)	.	-15	-20
O=C(COC(=O)C1CCN(C(=O)c2ccc(Cl)cc2)CC1)c1ccco1	17	-37	-4
Fc1ccc(Cn2c(-c3cscn3)nc3ccccc32)c(Cl)c1	.	-20	-4
Cc1nc2ccc(NC(=O)c3ccc(Cl)c([N+](=O)[O-])c3)cc2s1	-4	-26	-8
c1ccc(C2Oc3ccccc3C3CC(c4cccs4)=NN32)cc1 (stereo unspecified)	-9	5	3
CCN(CC)S(=O)(=O)c1ccc(NC(=O)CN(c2ccc(OC)cc2OC)S(C)(=O)=O)cc1	5	-33	5
CCOC(=O)N1CCN(S(=O)(=O)c2ccc(F)c(C(=O)Nc3cccc(C)c3C)c2)CC1	-1	-52	45*
c1ccc2nc3ccccc3nc2c1	0	60*	-8
O=C(CN1CCc2ccccc21)NN1CC(=O)N(c2ccccc2)CC1=O	-14	.	.
OCCN1CCN(Cc2cc(Cl)c3cccnc3c2O)CC1	.	22	14
S=C(Nc1ccc(N2CCOCC2)cc1)Nc1ccc2nc(-c3ccco3)c(-c3ccco3)nc2c1	.	-94	37*
Cc1cnc(C(=O)N2CCN(c3ccc(C(F)(F)F)cn3)CC2)cn1	4	.	.
COC(=O)NCC(c1cccnc1)N1CCN(c2ccccc2F)CC1 (stereo unspecified)	102*	-13	-4
O=C(O)CCN=Cc1c(O)c2ccccc2oc1=O	-10	.	.
COc1ccc(CCNC(=O)c2cc(S(=O)(=O)N(C)c3ccccc3)ccc2Cl)cc1	3	-9	3
COc1ccc(CCNC(=O)c2cnn3c(C(F)F)cc(C)nc23)cc1OC	.	51*	3
CC(=O)NC1C(=O)N=C(SCC(=O)NC(C)c2ccccc2)NC1=O (stereo unspecified)	-6	4	-17
SMILES	S1P3 antagonist	Yeast growth inh	Yeast lifespan up
CCNC(=S)NNC(=O)c1ccc(OC(F)F)cc1	.	-7	-5
Cn1[nH]c(C(F)(F)F)c(C=NCc2ccc(Cl)cc2)c1=O	-15	.	.
COc1ccc(C(=O)N2CCN(Cc3cn[nH]c3-c3ccc(OC)cc3F)CC2)cc1	-8	.	.
Fc1ccc(N/N=C2/CC(c3ccccc3)Oc3ccccc32)c(F)c1 (stereo unspecified)	-5	86*	-7
Cc1ccn(C(=O)c2cc3cc(Cl)ccc3oc2=O)n1	.	-27	-8
CC(C)CN(CC(C)C)c1nc(N)c(C#N)c(CC#N)c1C#N	94*	-34	0
O=C(CCCc1ccccc1)NCCCN1CCOCC1	-7	-1	-8
Cc1cccc(C(=O)Nc2cccc(OC(=O)c3cccc(C)c3)c2)c1	.	-22	-12
O=C(C1=NN[C@@H]2C(=O)N(c3cccc(C(F)(F)F)c3)C(=O)[C@H]12)c1cnccn1	-5	.	.
CCCNC(=O)Cn1cnc2sc(C(=O)N3CCN(CCC)CC3)c(C)c2c1=O	11	-49	2
CCOc1ccc(N=Cc2c(O)c3ccccc3oc2=O)cc1	1	-39	88*
CCO/C=C1/C(=O)N(Cc2ccccc2)C(=O)c2ccccc21	-13	13	32*
CCC(=Nc1ccc(N)cc1)C1=C(O)C(C(=O)OC)C(C)(C)CC1=O (stereo unspecified)	-1	-8	30*
COc1ccc(OC)c(C2C(C(C)=O)=C(O)C(=O)N2CCC(=O)O)c1 (stereo unspecified)	104*	11	-15

Assay outcomes as filed in PubChem BioAssay.
